From ChEMBL document CHEMBL4665627 (Eur J Med Chem, 2019)
Converted amounts (≈) assume the structure as drawn.

Tests used:
Klebsiella pneumoniae [1] = assay: Antibacterial activity against Klebsiella pneumoniae assessed as bacterial growth inhibition in presence of 2-(4-(3-(2-aminothiazol-4-yl)-1-ethyl-6-fluoro-4-oxo-1,4-dihydroquinolin-7-yl)piperazin-1-yl)acetonitrile by CLSI protocol based two fold serial dilution method; format: functional
Outline: (§1)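 Two-fold serial broth dilution in 96-well plates following CLSI; MIC (mM) taken as the lowest concentration giving complete growth inhibition; MIC values from three independent experiments.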

Staphylococcus aureus [2] = assay: Antibacterial activity against methicillin-resistant Staphylococcus aureus assessed as bacterial growth inhibition in presence of 2-(4-(3-(2-aminothiazol-4-yl)-1-ethyl-6-fluoro-4-oxo-1,4-dihydroquinolin-7-yl)piperazin-1-yl)acetonitrile by CLSI protocol based two fold serial dilution method; format: functional
Outline: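 Checkerboard-type pairing, with each agent tested alone and combined by CLSI two-fold serial dilution. MICs are from three independent experiments. FIC index = (MIC of A combined/MIC of A alone) + (MIC of B combined/MIC of B alone). An index ≤1 is read as synergistic and 1–2 as additive.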

Escherichia coli [3] = assay: Antibacterial activity against Escherichia coli assessed as inhibition of bacterial growth after 24 hrs by CLSI protocol based two fold serial dilution method; format: functional; outline: as §1
Klebsiella pneumoniae [4] = assay: Potentiation of 2-(4-(3-(2-aminothiazol-4-yl)-1-ethyl-6-fluoro-4-oxo-1,4-dihydroquinolin-7-yl)piperazin-1-yl)acetonitrile-induced antibacterial activity against Klebsiella pneumoniae assessed as fold reduction in 2-(4-(3-(2-aminothiazol-4-yl)-1-ethyl-6-fluoro-4-oxo-1,4-dihydroquinolin-7-yl)piperazin-1-yl)acetonitrile MIC by CLSI protocol based two fold serial dilution method; format: functional
Staphylococcus aureus [5] = assay: Antibacterial activity against Staphylococcus aureus assessed as bacterial growth inhibition in presence of 2-(4-(3-(2-aminothiazol-4-yl)-1-ethyl-6-fluoro-4-oxo-1,4-dihydroquinolin-7-yl)piperazin-1-yl)acetonitrile by CLSI protocol based two fold serial dilution method; format: functional
Staphylococcus aureus [6] = assay: Antibacterial activity against methicillin-resistant Staphylococcus aureus N315 assessed as inhibition of bacterial growth after 24 hrs by CLSI protocol based two fold serial dilution method; format: functional
Klebsiella pneumoniae [7] = assay: Antibacterial activity against Klebsiella pneumoniae assessed as inhibition of bacterial growth after 24 hrs by CLSI protocol based two fold serial dilution method; format: functional; outline: as §1
Staphylococcus aureus [8] = assay: Antibacterial activity against Staphylococcus aureus assessed as inhibition of bacterial growth after 24 hrs by CLSI protocol based two fold serial dilution method; format: functional; outline: as §1
Escherichia coli [9] = assay: Antibacterial activity against Escherichia coli assessed as bacterial growth inhibition in presence of 2-(4-(3-(2-aminothiazol-4-yl)-1-ethyl-6-fluoro-4-oxo-1,4-dihydroquinolin-7-yl)piperazin-1-yl)acetonitrile by CLSI protocol based two fold serial dilution method; format: functional; outline: as §1
Pseudomonas aeruginosa [10] = assay: Antibacterial activity against Pseudomonas aeruginosa assessed as inhibition of bacterial growth after 24 hrs by CLSI protocol based two fold serial dilution method; format: functional; outline: as §1
Aspergillus fumigatus = assay: Antifungal activity against Aspergillus fumigatus assessed as inhibition of fungal growth after 24 hrs by CLSI protocol based two fold serial dilution method; format: functional; outline: as §1
Staphylococcus aureus [11] = assay: Antibacterial activity against Staphylococcus aureus ATCC 29213 assessed as inhibition of bacterial growth after 24 hrs by CLSI protocol based two fold serial dilution method; format: functional
Acinetobacter baumannii = assay: Antibacterial activity against Acinetobacter baumannii assessed as inhibition of bacterial growth after 24 hrs by CLSI protocol based two fold serial dilution method; format: functional; outline: as §1
Escherichia coli [12] = assay: Antibacterial activity against Escherichia coli ATCC 25922 assessed as inhibition of bacterial growth after 24 hrs by CLSI protocol based two fold serial dilution method; format: functional; outline: as §1
Pseudomonas aeruginosa [13] = assay: Antibacterial activity against Pseudomonas aeruginosa ATCC 27853 assessed as inhibition of bacterial growth after 24 hrs by CLSI protocol based two fold serial dilution method; format: functional; outline: as §1
Candida parapsilosis = assay: Antifungal activity against Candida parapsilosis ATCC 22019 assessed as inhibition of fungal growth after 24 hrs by CLSI protocol based two fold serial dilution method; format: functional; settings: Lodderomyces parapsilosis; outline: as §1
Candida albicans [14] = assay: Antifungal activity against Candida albicans ATCC 90023 assessed as inhibition of fungal growth after 24 hrs by CLSI protocol based two fold serial dilution method; format: functional; outline: as §1
Enterococcus faecalis = assay: Antibacterial activity against Enterococcus faecalis assessed as inhibition of bacterial growth after 24 hrs by CLSI protocol based two fold serial dilution method; format: functional; outline: as §1
Staphylococcus aureus [15] = assay: Antibacterial activity against Staphylococcus aureus ATCC 25923 assessed as inhibition of bacterial growth after 24 hrs by CLSI protocol based two fold serial dilution method; format: functional; outline: as §1
Candida tropicalis = assay: Antifungal activity against Candida tropicalis assessed as inhibition of fungal growth after 24 hrs by CLSI protocol based two fold serial dilution method; format: functional; outline: as §1
Candida albicans [16] = assay: Antifungal activity against Candida albicans assessed as inhibition of fungal growth after 24 hrs by CLSI protocol based two fold serial dilution method; format: functional; outline: as §1
Saccharomyces cerevisiae = assay: Inhibition of Saccharomyces cerevisiae CGMCC 2.145 chitin synthase at 300 ug/ml using GlcNAc and UDP-GlcNAc as substrate incubated for 60 mins by microplate reader analysis relative to control; settings: dose 300.0 µg/ml
Outline: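 Chitin synthase inhibition ratio measured at 300 µg/mL test compound, relative to untreated control.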

CC(=O)OCC1=C(C(=O)O)N2C(=O)[C@@H](NC(=O)CS/C(=N/C(C)C)NC(C)C)[C@H]2SC1
MIC (Klebsiella pneumoniae [1]): 2 µM | MIC (Staphylococcus aureus [2]): 2 µM | MIC (Escherichia coli [3]): 17 µM (≈ 8.03 µg/mL) | fold change (FC) (Klebsiella pneumoniae [4]): 5 | MIC (Staphylococcus aureus [5]): 4 µM | MIC (Staphylococcus aureus [6]): 4 µM (≈ 1.89 µg/mL) | MIC (Klebsiella pneumoniae [7]): 4 µM (≈ 1.89 µg/mL) | MIC (Staphylococcus aureus [8]): 34 µM (≈ 16.1 µg/mL) | MIC (Escherichia coli [9]): 8 µM

CCn1cc(-c2csc(N)n2)c(=O)c2cc(F)c(N3CCN(C(C)=O)CC3)cc21
MIC (Pseudomonas aeruginosa [10]): 39 µM (≈ 16.2 µg/mL) | MIC (Escherichia coli [3]): 77 µM (≈ 32 µg/mL) | MIC (Aspergillus fumigatus): 19 µM (≈ 7.89 µg/mL) | MIC (Staphylococcus aureus [11]): 19 µM (≈ 7.89 µg/mL) | MIC (Acinetobacter baumannii): 39 µM (≈ 16.2 µg/mL) | MIC (Escherichia coli [12]): 39 µM (≈ 16.2 µg/mL) | MIC (Pseudomonas aeruginosa [13]): 10 µM (≈ 4.15 µg/mL) | MIC (Candida parapsilosis): 39 µM (≈ 16.2 µg/mL) | MIC (Candida albicans [14]): 19 µM (≈ 7.89 µg/mL) | MIC (Enterococcus faecalis): 39 µM (≈ 16.2 µg/mL) | MIC (Staphylococcus aureus [6]): 77 µM (≈ 32 µg/mL) | MIC (Staphylococcus aureus [15]): 39 µM (≈ 16.2 µg/mL) | MIC (Klebsiella pneumoniae [7]): 39 µM (≈ 16.2 µg/mL) | MIC (Candida tropicalis): 77 µM (≈ 32 µg/mL) | MIC (Staphylococcus aureus [8]): 77 µM (≈ 32 µg/mL) | MIC (Candida albicans [16]): 19 µM (≈ 7.89 µg/mL) | inhibition (Saccharomyces cerevisiae): 71.1%
